Experimental data published in ChEMBL document CHEMBL4433206, “Novel Lysine-Based Thioureas as Mechanism-Based Inhibitors of Sirtuin 2 (SIRT2) with Anticancer Activity in a Colorectal Cancer Murine Model” (J Med Chem, 2019).
Activity calls are given as the source filed them. No cut-off for these calls is given here.

Legend:
[1] = target: T1, NAD-dependent protein deacetylase sirtuin-2 (Homo sapiens, UniProt Q8IXJ6); experiment: Inhibition of recombinant human N-terminal His6-tagged/SUMO-fused SIRT2 (38 to 356 residues) expressed in Escherichia coli BL21 assessed as reduction in deacetylase activity using acetylated H3K9 as substrate preincubated for 15 mins followed by substrate addition and measured after 6 mins by UV-HPLC analysis
T1 sequence (Q8IXJ6 whole entry): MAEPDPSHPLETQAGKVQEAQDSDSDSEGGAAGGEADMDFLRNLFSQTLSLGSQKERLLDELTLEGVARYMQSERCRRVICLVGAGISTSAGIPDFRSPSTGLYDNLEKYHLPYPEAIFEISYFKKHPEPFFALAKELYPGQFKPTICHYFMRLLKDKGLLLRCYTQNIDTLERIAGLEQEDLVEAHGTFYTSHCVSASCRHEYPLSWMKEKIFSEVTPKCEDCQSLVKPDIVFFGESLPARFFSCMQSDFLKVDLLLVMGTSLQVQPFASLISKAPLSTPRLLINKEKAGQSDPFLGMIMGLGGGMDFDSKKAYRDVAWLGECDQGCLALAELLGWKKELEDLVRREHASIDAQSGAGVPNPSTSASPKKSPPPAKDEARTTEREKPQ

[2] = target: T2, NAD-dependent protein deacetylase sirtuin-1 (Homo sapiens, UniProt Q96EB6); experiment: Inhibition of human SIRT1 deacetylase activity using acetylated H3K9 as substrate preincubated for 15 mins followed by substrate addition and measured after 3 mins by UV-HPLC analysis
T2 sequence (Q96EB6 whole entry): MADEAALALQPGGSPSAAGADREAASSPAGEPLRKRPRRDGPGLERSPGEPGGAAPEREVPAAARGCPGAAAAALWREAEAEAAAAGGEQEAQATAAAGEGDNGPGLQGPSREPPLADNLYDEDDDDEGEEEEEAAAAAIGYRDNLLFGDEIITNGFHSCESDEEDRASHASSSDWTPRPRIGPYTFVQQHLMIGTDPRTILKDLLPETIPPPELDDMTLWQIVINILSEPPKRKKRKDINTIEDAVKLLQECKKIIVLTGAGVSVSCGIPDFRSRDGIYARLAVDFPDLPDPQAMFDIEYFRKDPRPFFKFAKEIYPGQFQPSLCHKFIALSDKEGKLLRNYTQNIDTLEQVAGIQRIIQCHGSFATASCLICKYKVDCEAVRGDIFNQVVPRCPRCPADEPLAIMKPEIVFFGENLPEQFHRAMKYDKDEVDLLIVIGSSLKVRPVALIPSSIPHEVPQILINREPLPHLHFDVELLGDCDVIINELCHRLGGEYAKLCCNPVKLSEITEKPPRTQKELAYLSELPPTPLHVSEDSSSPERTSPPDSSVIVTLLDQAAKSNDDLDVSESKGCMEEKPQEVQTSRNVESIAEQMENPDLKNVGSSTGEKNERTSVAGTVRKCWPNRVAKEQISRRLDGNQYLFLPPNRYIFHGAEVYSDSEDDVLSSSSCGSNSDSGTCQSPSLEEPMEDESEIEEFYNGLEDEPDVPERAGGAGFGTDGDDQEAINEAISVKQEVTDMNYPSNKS

[3] = target: T3, NAD-dependent protein deacetylase sirtuin-3, mitochondrial (Homo sapiens, UniProt Q9NTG7); experiment: Inhibition of human SIRT3 assessed as reduction in deacetylase activity using acetylated H3K9 as substrate preincubated for 15 mins followed by substrate addition and measured after 15 mins by UV-HPLC analysis
T3 sequence (Q9NTG7 whole entry): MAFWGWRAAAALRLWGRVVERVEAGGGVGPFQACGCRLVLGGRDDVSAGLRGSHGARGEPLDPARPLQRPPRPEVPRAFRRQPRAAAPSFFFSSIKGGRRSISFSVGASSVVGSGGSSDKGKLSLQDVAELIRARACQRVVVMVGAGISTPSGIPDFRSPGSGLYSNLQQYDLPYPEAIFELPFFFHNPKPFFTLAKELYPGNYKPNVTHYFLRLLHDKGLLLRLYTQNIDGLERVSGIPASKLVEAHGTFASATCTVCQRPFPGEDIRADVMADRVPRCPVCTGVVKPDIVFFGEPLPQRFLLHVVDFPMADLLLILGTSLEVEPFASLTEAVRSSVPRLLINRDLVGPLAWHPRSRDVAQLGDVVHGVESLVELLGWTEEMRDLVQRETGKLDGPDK

Homo sapiens = species: Homo sapiens; experiment: Selectivity ratio of IC50 for human SIRT1 to IC50 for recombinant human N-terminal His6-tagged/SUMO-fused SIRT2 (38 to 356 residues) expressed in Escherichia coli BL21
Summary of the method: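 Purified human sirtuin (SIRT1 0.05 μM, SIRT2 0.2 μM) in 20 mM Tris, 1 mM NAD⁺, 1 mM DTT, pH 8.0 was preincubated with inhibitor (0.002–417 μM, duplicate, DMSO control) for 15 min at 37 °C. Acetyl-H3K9 peptide (10 μM) was then added, and the reaction ran at 37 °C (SIRT1 3 min, SIRT2 6 min; 10–18% conversion). It was quenched with HCl/acetic acid and analysed by reverse-phase HPLC with UV at 215/326 nm.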

[4] = target: T4, NAD-dependent protein deacetylase sirtuin-2 (Homo sapiens) (UniProt Q8IXJ6); experiment: Inhibition of SIRT2 in human HCT116 cells assessed as increase in alpha-tubulin acetylation at 50 uM incubated for 6 hrs by DAPI staining-based laser scanning confocal microscopic analysis; assay type: cell-based
T4 sequence (whole entry): T1 sequence (Q8IXJ6 whole entry)
Summary of the method: (§1)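 HCT116 cells were seeded at 400 000 on poly-D-lysine-coated glass-bottom dishes and grown 24 h. Cells were treated with DMSO or inhibitor for 6 h at 37 °C, fixed in ice-cold methanol, and blocked in TBS/0.1% Triton X-100/5% BSA. They were stained with anti-acetyl α-tubulin (1:100, overnight, 4 °C), then Cy3 anti-mouse, and mounted with DAPI. Imaging was by confocal microscopy.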

[5] = target: T5, NAD-dependent protein deacetylase sirtuin-1 (Homo sapiens) (UniProt Q96EB6); experiment: Inhibition of SIRT1 in human HCT116 cells assessed as increase in acetylated p53 K382 level at 25 uM after 6 hrs by Western blot analysis; assay type: cell-based
T5 sequence (whole entry): T2 sequence (Q96EB6 whole entry)

[6] = target: T4, NAD-dependent protein deacetylase sirtuin-2 (Homo sapiens); experiment: Inhibition of SIRT2 in human HCT116 cells assessed as increase in alpha-tubulin acetylation at 25 uM incubated for 6 hrs by DAPI staining-based laser scanning confocal microscopic analysis; assay type: cell-based; summary of the method: as §1
[7] = Cytotoxicity against human HME1 cells after 72 hrs by CellTiter-Blue assay; assay type: cell-based
Summary of the method: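 Cells were seeded per well (HCT116 1000; MDA-MB-231, MDA-MB-468, NCI-H23, A549, SW948 2000; MCF7, BxPC-3, HME1 3000) and left 20 h at 37 °C. Inhibitor was added at 1–100 μM final for 72 h at 37 °C. CellTiter-Blue was then added for 4 h, and fluorescence was read at ex 560/em 590 nm.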

[8] = target: T5, NAD-dependent protein deacetylase sirtuin-1 (Homo sapiens); experiment: Inhibition of SIRT1 in Trichostatin A treated human HCT116 cells assessed as increase in acetylated p53 K382 level after 6 hrs by Western blot analysis
Summary of the method: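 HCT116 cells were seeded at 400 000 per well, grown 24 h, then cotreated with 400 nM TSA and inhibitor (25 μM, or 10–50 μM) for 6 h at 37 °C. Cells were lysed in 4% SDS buffer, pH 7.4. 50 μg of lysate was resolved by 12% SDS-PAGE and blotted for acetyl-p53 K382 antibody, with β-actin as loading control. Detection was by ECL.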

Structure (SMILES) | IC50 [1] [nM] | IC50 [2] [nM] | IC50 [3] [nM] | Ratio IC50 (Homo sapiens) | inhibition [4] | inhibition [5] | inhibition [6] | Activity [7] | inhibition [8]
CCCCCCNC(=S)NCCCC[C@H](NC(=O)OCc1ccccc1)C(=O)Nc1ccccc1 | 640 | 30000 | – | – | – | – | – | – | –
CCCCCCCCCCCCNC(=S)NCCCC[C@H](NC(=O)OCc1ccccc1)C(=O)Nc1cccc(O)c1 | 60 | 1000 | > 100000 | 17 | – | – | – | – | –
CCCCCNC(=S)NCCCC[C@H](NC(=O)OCc1ccccc1)C(=O)Nc1cccc(O)c1 | 1000 | 34000 | > 100000 | 34 | Active | Active | Active | – | –
CNC(=S)NCCCC[C@H](NC(=O)OCc1ccccc1)C(=O)Nc1cccc(O)c1 | > 100000 | > 100000 | > 100000 | – | – | – | – | – | –
CCCCCCCNC(=S)NCCCC[C@H](NC(=O)OCc1ccccc1)C(=O)Nc1ccccc1 | 160 | 22000 | – | – | – | – | – | – | –
CCCNC(=S)NCCCC[C@H](NC(=O)OCc1ccccc1)C(=O)Nc1cccc(O)c1 | > 100000 | > 100000 | > 100000 | – | inactive | inactive | inactive | – | –
CCCCCCCCNC(=S)NCCCC[C@H](NC(=O)OCc1ccccc1)C(=O)Nc1cccc(O)c1 | 120 | 1000 | > 100000 | 8 | – | – | – | – | –
CCCCCCCCCCCCCC(=S)NCCCC[C@H](NC(=O)OCc1ccccc1)C(=O)Nc1ccccc1 | – | – | > 100000 | – | – | – | – | Non-Toxic | –
NC(=O)C1CCCc2c1[nH]c1ccc(Cl)cc21 (configuration not stated) | – | – | – | – | – | Active | – | – | –
CCCCCCCCCCCCNC(=S)NCCCC[C@H](NC(=O)OCc1ccccc1)C(=O)Nc1ccccc1 | 81 | > 200000 | > 200000 | – | – | – | – | – | –
CCCCCCCCCCNC(=S)NCCCC[C@H](NC(=O)OCc1ccccc1)C(=O)Nc1cccc(O)c1 | 36 | 450 | > 100000 | 12 | Active | Active | Active | – | Dose-dependent effect
